Source: PubChem BioAssay
Only some compounds are listed: those with a hit (about 3.4% of all), similar ones and a draw of the others.
IMP-1 inh – IMP-1 metallo-beta-lactamase inhibitors, primary screen, biochemical, epi-absorbance readout, Pseudomonas aeruginosa enzyme; metallo-beta-lactamase IMP-1 (Pseudomonas aeruginosa); purified IMP-1, nitrocefin hydrolysis, epi-absorbance fluorescence; inhibition, % at 5.6 µM; hit rate 0.45% among 290,000; AID 1556, 2009;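 active = inhibition above the mean plus 3 SD of all compounds in the same screening run, cut at about 4.5% in these data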
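System – purified recombinant IMP-1 beta-lactamase · Input – IMP-1 dispensed at 0.2 nM · Timing – 15 min preincubation plus 25 min reaction at 25 °C · Signal – Epi-absorbance fluorescence, 480 nm excitation, 530 nm emission · Measure – percent IMP-1 inhibition derived from blank-referenced optical density · Controls – Enzyme-plus-DMSO low control, enzyme-free DMSO high control · Replication – singlicate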
VIM-2 inhibitor – VIM-2 metallo-beta-lactamase inhibitors, primary screen, biochemical, epi-absorbance readout, Pseudomonas aeruginosa enzyme; inhibition, % at 5.6 µM; purified VIM-2, nitrocefin hydrolysis, epi-absorbance fluorescence; hit rate 0.89% among 290,000;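 active = inhibition above the mean of all tested compounds plus 3 SD, cutoff set per screening run, cut at about 7.5% in these data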;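 note: red hydrolysis product quenches plate fluorescence so inhibitors raise well fluorescence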
ANO1 activ – TMEM16A chloride channel activators or potentiators, primary screen, cell-based, HTS | HEK293 TMEM16A/YFP-H148Q/I152L, iodide quench fluorescence; hits give low values | B-score at 10 µM | hit rate 0.3% among 340,000 | Anoctamin-1 (Mus musculus), Q8BHY3;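 active = fluorescence-ratio B-score plate-corrected deviation score at least 3 library SD below zero, with starting fluorescence score within 5 deviations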;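 note: channel opened by trigger with iodide after compound preincubation; score built on the fluorescence ratio of max minus min over baseline; more negative score means more quench and so TMEM16A activation or potentiation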
CHT inh – inhibitors of human choline transporter CHT. B-score at 10 µM. CHT-expressing cells, membrane potential dye, choline response; hits give low values. High affinity choline transporter 1 (Homo sapiens), Q9GZV3. hit rate 0.86% among 310,000. AID 488975, 2010;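 active = B-score over 3 SD under the library average, and starting fluorescence ratio not unusually high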;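 note: choline stimulus applied at its EC90 after an EC20 pre-addition; B-score computed on integrated fluorescence ratio after choline addition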
CHT PAM – CHT positive allosteric modulators, primary screen, cell-based, membrane potential dye, choline EC20; hit rate 0.49% among 310,000; CHT-expressing cells; hits give high values; LV-AA mutant CHT in HEK293 cells; B-score at 10 µM; High affinity choline transporter 1 (Homo sapiens), Q9GZV3;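 active = initial fluorescence not abnormally high and integrated response B-score, plate-corrected, over 3 SD above library mean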
TMEM16A inh – TMEM16A chloride channel inhibitors, primary screen, cell-based, HTS; HEK293 TMEM16A/YFP iodide influx fluorescence, ionomycin; normalized B-score (activity score, 25-100; higher = stronger inhibition) at 10 µM; hit rate 1.2% among 310,000; AID 588511, 2011;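 active = ratio plate-corrected score three or more library SD toward inhibition, starting fluorescence score within five deviations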;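 note: score derived from kinetic fluorescence span divided by baseline fluorescence per well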
A number is an active result; . = inactive; / = no result shown.

SMILES	IMP-1 inh	VIM-2 inhibitor	ANO1 activ	CHT inh	CHT PAM	TMEM16A inh
COc1ccccc1C(=O)Nc1nc(-c2ccc(S(=O)(=O)N3CCOCC3)cc2)cs1	.	.	.	.	.	100
Cc1ccc(Cn2cc(CCC(=O)O)c3ccccc32)cc1	13	.	.	.	.	.
CC(=O)Nc1ccc(-c2csc(Nc3cc(C)ccn3)n2)cc1	.	.	.	.	.	.
O=C(COC(=O)c1ccccc1SCC(=O)NC1CCS(=O)(=O)C1)NC1CCS(=O)(=O)C1 (stereo unspecified)	.	.	.	.	.	.
CC(C)(C)NC(=O)NC(=O)CSc1nnc(COc2ccccc2Cl)o1	.	.	.	.	.	100
NC(=O)C1CCN(C(=O)COc2ccc3c(c2)oc(=O)c2ccccc23)CC1	.	12	.	.	.	.
O=c1c2ccccc2ncn1CCCOc1ccccc1[N+](=O)[O-]	.	.	.	.	.	25
CCNC(=O)NC(=O)COC(=O)c1ccccc1SCC(=O)NC(=O)NCC	.	11	.	.	.	.
CN(C)S(=O)(=O)c1cc(NC(=O)COC(=O)C2COc3ccccc3O2)ccc1Cl (stereo unspecified)	.	.	.	.	.	.
CC1(C)Oc2ccc3ccc(=O)oc3c2-c2cn[nH]c21	.	8.0	.	.	.	.
COc1ccc(OC)c(C2Nc3c(Cl)ccc(C(=O)O)c3C3C=CCC32)c1 (stereo unspecified)	11	.	.	.	.	.
Cc1cc2n(c(=O)c1C#N)CCCN2c1cccc(Cl)c1	.	10.3	.	.	.	.
CCc1cccc(CC)c1NC(=O)CN1CCc2cc(OC)c(OC)cc2C1	.	.	.	.	.	.
COc1ccc2c(c1)oc(=O)c1cc(OC)ccc12	.	.	.	.	.	.
COc1ccc(N(C(=O)Nc2ccc(Cl)cc2)C2=NCCC2)cc1	.	.	.	.	.	25
Cc1c(C)c2ccc(OCC(=O)NC3CCN(Cc4ccccc4)CC3)cc2oc1=O	.	12	.	.	.	.
S=c1[nH]c2ccccc2n2cccc12	.	8.7	.	.	.	.
CCN1CCN(CCCNC(=O)c2ccc3c(Cl)c4c(nc3c2)CCCC4)CC1	.	11	.	.	.	.
COc1ccc(N=Cc2[nH]c3ccccc3c2O)cc1	.	.	-7.6	.	.	.
O=C(O)CSCC(=O)N(Cc1ccccc1)c1nc(-c2ccccc2)c(-c2ccccc2)s1	.	.	.	.	.	100
Cc1c(C(=O)N(C)C(C)c2ccccn2)oc2c(F)cccc12 (stereo unspecified)	.	.	.	.	.	.
N#C/C(=N\Nc1ccc(S(=O)(=O)N2CCOCC2)cc1)C(N)=S	.	.	.	.	.	.
CCN(CC(=O)Nc1c(F)cccc1F)C(=O)c1cnccn1	/	/	.	.	.	.
CCC(=O)c1ccc(N2CCN(C(=O)c3ccc(F)cc3)CC2)c(F)c1	.	.	.	.	.	25
COCc1cc(CN2CCCC2)c(O)c2ncccc12	.	8.2	.	.	.	.
SMILES	IMP-1 inh	VIM-2 inhibitor	ANO1 activ	CHT inh	CHT PAM	TMEM16A inh
Cc1cc(C)nc(NS(=O)(=O)c2ccc(NC(=O)c3ccc(O)cc3O)cc2)n1	.	.	.	.	.	.
Fc1ccccc1CSc1nncn1NCc1cccs1	4.8	.	.	.	.	.
CC1=CC(=O)C=C(C)C1=NOS(=O)(=O)c1ccccc1	.	.	.	/	/	/
O=C1S/C(=C\c2ccc(O)c([N+](=O)[O-])c2)C(=O)N1c1ccccc1Cl	.	.	.	.	.	100
Cc1ccc(C)c(OCCC(=O)N2CCN(S(=O)(=O)c3ccc([N+](=O)[O-])cc3)CC2)c1	/	/	.	/	/	/
O=C(NCc1cccnc1)Nc1ccc(Cl)cc1	.	.	.	.	.	.
O=C(NCCCN1CCCC1=O)C(=O)NCC1OCCN1S(=O)(=O)c1ccc(Cl)cc1 (stereo unspecified)	.	.	.	.	.	.
CNC[C@@H](C)NC[C@@H](Cc1ccccc1)NCCc1ccccc1	.	11.6	.	.	.	.
Cc1ccc(NS(=O)(=O)c2ccc(C)c(NC(=S)NCCN3CCOCC3)c2)c(C)c1	/	/	.	/	/	/
CCCNc1ncnc2c1cnn2C1CCCCO1 (stereo unspecified)	/	/	.	/	/	/
CCN(CC)CCCNC(=S)N(Cc1cccnc1)Cc1cc2cc(C)cc(C)c2[nH]c1=O	.	11.7	.	.	.	.
CN(C)S(=O)(=O)c1cc(NC(=O)CSc2nn(-c3ccc(Cl)cc3)c(=S)s2)ccc1Cl	.	.	.	.	.	.
Cc1ccccc1CN1CCNC(=O)C1CC(=O)NC1CCCCCCC1 (stereo unspecified)	.	.	.	.	.	.
Cc1ccc(NC(=O)c2c(Cl)nc3ccccn23)cc1	.	.	-6.1	.	.	.
Cn1c(=O)c2c(nc3n2CC(O)CN3c2ccc(O)cc2)n(C)c1=O (stereo unspecified)	.	.	.	.	.	.
CCOC(=O)C1(CCOC)CCN(C(=O)c2ccc(CSC)o2)CC1	.	.	.	.	.	.
Cc1ccc2c(c1)c1ccc3c(c1n2C)C(=O)C=CC3=O	.	12	.	/	/	/
Cc1cc(Nc2ccccc2)nn1C(=O)c1ccccc1	.	.	.	.	.	25
Cc1cccc(OCC(=O)Nc2ccc3c(c2)nc(CCN2CCN(c4ccccn4)CC2)n3C)c1	.	.	.	.	.	100
Cc1ccc(C(=O)Nc2ncccc2O)cc1S(=O)(=O)N1CCCCC1	/	/	.	.	.	.
COc1ccc(C(=O)C2CCCN(Cc3ccc4nonc4c3)C2)cc1OC (stereo unspecified)	.	.	.	.	.	.
Cc1cc2nc3n(c2cc1C)CC1CC(C(=O)NCc2cccc(Br)c2)N(C)C31 (stereo unspecified)	/	/	.	.	.	.
Cc1ccc(S(=O)(=O)N2CCOC2CNC(=O)C(=O)NCCN2CCOCC2)cc1 (stereo unspecified)	.	.	.	.	.	.
NC(=O)C1CCCN(C(=S)Nc2ccccc2)C1 (stereo unspecified)	.	.	.	.	.	.
ON1C(c2ccc(Cl)cc2Cl)N(O)[C@H]2CCCC[C@H]21 (stereo partly specified)	.	.	.	.	.	100
COCCN(CCOC)C(=O)c1cc2c(=O)n3ccccc3nc2s1	.	.	.	.	.	.
CC(C)CCCCCCNC(=S)Nc1ccc(S(=O)(=O)N2CCOCC2)cc1	.	.	.	.	.	100
CC(C)N(C(=O)COC(=O)c1ccccc1C(=O)c1ccc(Cl)c([N+](=O)[O-])c1)C(C)C	.	.	.	.	.	.
